From ChEMBL document CHEMBL1914345 (Bioorg Med Chem Lett, 2011)

What was measured:
[1] = Inhibition of retinal rod CNGA1/CNGB1 expressed in Xenopus laevis oocytes assessed as blockade of cGMP-induced current at +50 mV holding potential by patch-clamp electrophysiology; format: cell-based; settings: oocyte; read-out: Kd(app)
Method in brief: (§1)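 Heteromeric retinal CNGA1 plus CNGB1 channels expressed in Xenopus laevis oocytes. Currents activated by 2 mM cGMP and recorded at both +50 and -50 mV. Apparent Kd taken by fitting current amplitudes to a single-binding-site block equation.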

[2] = Inhibition of retinal rod CNGA1/CNGB1 expressed in Xenopus laevis oocytes assessed as blockade of cGMP-induced current at -50 mV holding potential by patch-clamp electrophysiology; format: cell-based; settings: oocyte; read-out: Kd(app); method in brief: as §1
[3] = test system: Oocyte; test: Ratio of 2-(dimethylamino)ethyl 4-(octylamino)benzoate Kd(app) to compound Kd(app) for retinal rod CNGA1/CNGB1 expressed in Xenopus laevis oocytes; format: cell-based
[4] = test system: Oocyte; test: Ratio of tetracaine Kd(app) to compound Kd(app) for retinal rod CNGA1/CNGB1 expressed in Xenopus laevis oocytes; format: cell-based
[5] = Ratio of Kd(app) for sodium channel to Kd(app) for retinal rod CNGA1/CNGB1

Compound `CCCCNc1ccc(C(=O)OCCN(C)C)cc1OC` has a Kd [1] of 4300 nM and a Kd [2] of 18300 nM.

`CCCCCCCCNc1ccc(C(=O)OCCN(C)C)cc1OC` showed a Kd [1] of 1250 nM and a Kd [2] of 3000 nM.

For `CCCCCCCCNc1ccc(C(=O)OCCN(C)C)c(Cl)c1`, the Kd [1] was 100 nM, the Kd [2] was 220 nM and the Ratio [3] was 8. For the same compound, the Ratio [4] was 50.

With `CCCCNc1ccc(C(=O)OCCN(C)C)cc1[N+](=O)[O-]` the Kd [1] was 5500 nM and the Kd [2] was 19600 nM.

`CCCCCCCCNc1ccc(C(=O)OCCN(C)C)cc1F` gave a Kd [1] of 200 nM, a Kd [2] of 750 nM and a Ratio [3] of 8. For the same compound, the Ratio [4] was 50.

`CCCCNc1ccc(C(=O)OCCN(C)C)cc1Cl` showed a Kd [1] of 3000 nM and a Kd [2] of 12800 nM.

With `CCCCCCCCNc1ccc(C(=O)OCCN(C)C)cc1` the Kd [1] was 800 nM and the Kd [2] was 1720 nM.

In the case of `CCCCNc1ccc(C(=O)OCC[N+](C)(C)CCCNCCCN)cc1`, the Ratio [5] is reported as 100.

Compound `CCCCCCCCNc1ccc(C(=O)OCCN(C)C)cc1[N+](=O)[O-]` has a Kd [1] of 8000 nM and a Kd [2] of 12600 nM.

With `CCCCCCCCNc1ccc(C(=O)OCCN(C)C)cc1Cl` the Kd [1] was 140 nM, the Kd [2] was 380 nM and the Ratio [3] was 8. For the same compound, the Ratio [4] was 50.

`CCCCNc1ccc(C(=O)OCCN(C)C)cc1C` gave a Kd [1] of 7800 nM and a Kd [2] of 28100 nM.

For `CCCCCCCCNc1ccc(C(=O)OCCN(C)C)cc1C`, the Kd [1] was 500 nM and the Kd [2] was 1410 nM.

Work on `CCCCCCCCNc1ccc(C(=O)OCCN(C)C)cc1Br` yielded a Kd [1] of 140 nM, a Kd [2] of 240 nM and a Ratio [3] of 8. For the same compound, the Ratio [4] was 50.
